In ChEMBL document CHEMBL1137561 (J Med Chem, 2007):

Tests used:
[1] = target: Human immunodeficiency virus type 1 reverse transcriptase (Human immunodeficiency virus 1, UniProt Q72547, V179D); experiment: Inhibition of HIV1 reverse transcriptase V179D mutant
[2] = target: Human immunodeficiency virus type 1 reverse transcriptase (Human immunodeficiency virus 1, UniProt Q72547, Y188L); experiment: Inhibition of HIV1 reverse transcriptase Y188L mutant
[3] = target: Human immunodeficiency virus type 1 reverse transcriptase (Human immunodeficiency virus 1, UniProt Q72547, V106A); experiment: Inhibition of HIV1 reverse transcriptase V106A mutant
[4] = Cytotoxicity against MT4 cells after 4 days by MTT method; assay type: cell-based; conditions: human
How it was run: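 Mock-infected (noninfected) MT-4 cells, run in parallel with the antiviral test. Viable cells read by the MTT tetrazolium colorimetric method. […] Means ± SD from at least two experiments. The top concentration was limited where compounds precipitated in the culture medium.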

[5] = Selectivity index, ratio of CC50 for MT4 cells to EC50 for HIV1 NL43 infected MT4 cells; assay type: functional
[6] = tested on: Human immunodeficiency virus 1; experiment: Antiviral activity against HIV1 with reverse transcriptase IRLL98 mutation in MT4 cells assessed as inhibition of viral induced cytopathic effect by MTT method; assay type: functional, organism-based; conditions: Human immunodeficiency virus 1, MT4
[7] = tested on: Human immunodeficiency virus 1; experiment: Antiviral activity against HIV1 with reverse transcriptase Y188L mutation in MT4 cells assessed as inhibition of viral induced cytopathic effect by MTT method; assay type: functional, organism-based; conditions: Human immunodeficiency virus 1, MT4
How it was run: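 MT-4 cells infected with the HIV-1 NNRTI-resistant mutant strain. Viable cells scored at day 5 post-infection by the MTT tetrazolium colorimetric method. Values are means ± SD from at least two experiments.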

[8] = tested on: Human immunodeficiency virus 1; experiment: Antiviral activity against HIV1 with reverse transcriptase K103N mutation in MT4 cells assessed as inhibition of viral induced cytopathic effect by MTT method; assay type: functional, organism-based; conditions: Human immunodeficiency virus 1, MT4
How it was run: (§1)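 MT-4 cells infected with the HIV-1 NNRTI-resistant mutant strain. Viable cells scored at day 5 post-infection by the MTT tetrazolium colorimetric method. […] Values are means ± SD from at least two experiments.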

[9] = target: Human immunodeficiency virus type 1 reverse transcriptase (Human immunodeficiency virus 1, UniProt Q72547); experiment: Inhibition of wild type HIV1 3B reverse transcriptase
[10] = target: Human immunodeficiency virus type 1 reverse transcriptase (Human immunodeficiency virus 1, UniProt Q72547, K103N); experiment: Inhibition of HIV1 reverse transcriptase K103N mutant
[11] = tested on: Human immunodeficiency virus 1; experiment: Antiviral activity against HIV1 with reverse transcriptase Y181C mutation in MT4 cells assessed as inhibition of viral induced cytopathic effect by MTT method; assay type: functional, organism-based; conditions: Human immunodeficiency virus 1, MT4; how it was run: as §1
[12] = tested on: Human immunodeficiency virus 1; experiment: Antiviral activity against HIV1 NL43 in MT4 cells assessed as inhibition of viral induced cytopathic effect after 5 days by MTT method; conditions: Human immunodeficiency virus 1, NL43, MT4, 120 h
[13] = target: Human immunodeficiency virus type 1 reverse transcriptase (Human immunodeficiency virus 1, UniProt Q72547, L100I); experiment: Inhibition of HIV1 reverse transcriptase L100I mutant
[14] = Inhibition of HIV1 reverse transcriptase Y1811 mutant; design: species or system Human immunodeficiency virus 1
How it was run: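 Recombinant HIV-1 RT Y181I mutant, purified to >95%, 10 min preincubation with inhibitor. Radioactive nucleotide incorporation into poly(rA)/oligo(dT) 10:1 was followed at varied nucleotide substrate levels, sampling every 2 min for initial velocities. Inhibitor spanned 0.2–5 Ki. Ki came from Lineweaver-Burk and Dixon plots. Means ± SD of at least three experiments.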

[15] = tested on: Human immunodeficiency virus 1; experiment: Resistance index, ratio of Ki for HIV1 reverse transcriptase Y181I mutant to Ki for wild type HIV1 3B reverse transcriptase
How it was run: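 Initial velocities came from radioactive nucleotide incorporation into poly(rA)/oligo(dT) 10:1, sampled every 2 min. Inhibitor spanned 0.2–5 Ki, with Lineweaver-Burk and Dixon plots. Fold-resistance is Ki mutant / Ki wild type.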

[16] = Resistance index, Ratio of EC50 for drug-resistant HIV1 with RT Y181C mutation in MT4 cells to EC50 for HIV1 NL43 in MT4 cells
[17] = Resistance index, Ratio of EC50 for drug-resistant HIV1 with RT K103N mutation in MT4 cells to EC50 for HIV1 NL43 in MT4 cells
[18] = Resistance index, Ratio of EC50 for drug-resistant HIV1 with RT IRLL98 mutation in MT4 cells to EC50 for HIV1 NL43 in MT4 cells
[19] = Resistance index, Ratio of EC50 for drug-resistant HIV1 with RT Y188L mutation in MT4 cells to EC50 for HIV1 NL43 in MT4 cells

Compound | Ki [1] [nM] | Ki [2] [nM] | Ki [3] [nM] | CC50 at 96 h [4] [nM] | Ratio CC50/EC50 [5] | EC50 [6] [nM] | EC50 [7] [nM] | EC50 [8] [nM] | Ki [9] [nM] | Ki [10] [nM] | EC50 [11] [nM] | EC50 [12] [nM] | Ki [13] [nM] | Ki [14] [nM] | Ratio Ki [15] | Ratio EC50 [16] | Ratio EC50 [17] | Ratio EC50 [18] | Ratio EC50 [19]
O=c1cc(Cc2c(F)cccc2F)nc(N2CCSCC2)[nH]1 | 5000 | 1000 | 500 | > 77000 | >2200 | > 10000 | > 10000 | > 10000 | 200 | 1500 | > 10000 | 35 | 10000 | 400 | 2 | – | – | – | –
CCC(c1nc(N(C)C)[nH]c(=O)c1C)c1c(F)cccc1F (stereo not given) | > 40000 | > 20000 | > 40000 | > 81000 | >11571 | 1180 | 480 | 1830 | 1000 | > 20000 | 290 | 7 | > 20000 | > 20000 | – | 41 | 261 | 169 | 69
CCCN(C)c1nc(Cc2c(F)cccc2F)c(C)c(=O)[nH]1 | 200 | > 20000 | 8 | > 81000 | >40500 | 55 | 1600 | 750 | 100 | > 20000 | 39 | 2 | 18000 | > 20000 | – | 19 | 375 | 27 | 800
CCN(C)c1nc(Cc2c(F)cccc2F)c(C)c(=O)[nH]1 | – | – | – | > 85000 | >4722 | 420 | 8000 | 4600 | – | – | 710 | 18 | – | – | – | 39 | 256 | 23 | 444
Cc1c(Cc2c(F)cccc2F)nc(N(C)C(C)C)[nH]c1=O | – | – | – | 79000 | 39500 | 80 | 2300 | 1200 | – | – | 30 | 2 | – | – | – | 15 | 600 | 40 | 1150
Cc1c(C(C)c2c(F)cccc2F)nc(N2CCCCC2)[nH]c1=O (stereo not given) | 10 | 3500 | 20 | > 75000 | >10714 | 60 | 390 | 520 | 70 | 600 | 70 | 7 | 2000 | > 20000 | – | 10 | 74 | 9 | 56
Cc1c(C(C)c2c(F)cccc2F)nc(N2CCC(C)CC2)[nH]c1=O (stereo not given) | – | – | – | 54000 | 27000 | 300 | 220 | 322 | – | – | 10 | 2 | – | – | – | 5 | 161 | 150 | 110
Cc1c(C(C)c2c(F)cccc2F)nc(N2CCOCC2)[nH]c1=O (stereo not given) | > 20000 | 5500 | 500 | > 74000 | >37000 | 50 | 560 | 390 | 3 | 3300 | 90 | 2 | 10000 | > 20000 | – | 45 | 195 | 25 | 280
CCCNc1nc(C(C)c2c(F)cccc2F)c(C)c(=O)[nH]1 (stereo not given) | – | 3110 | 40 | 35000 | 11667 | 90 | > 10000 | 370 | 40 | 470 | 60 | 3 | 310 | 5020 | 125 | 20 | 125 | 30 | –
O=c1cc(Cc2c(F)cccc2F)nc(N2CCCCC2)[nH]1 | 5000 | > 20000 | 200 | > 82000 | >6308 | 2200 | 8000 | > 10000 | 2500 | > 20000 | 710 | 13 | 10000 | > 20000 | – | 55 | – | 169 | 615
CN(C)c1nc(Cc2c(F)cccc2F)cc(=O)[nH]1 | 5000 | 30000 | 500 | > 94000 | >4087 | 2000 | > 10000 | > 10000 | 80 | 3000 | 3600 | 23 | 10000 | – | 37 | 156 | – | 87 | –
